Source: PubChem (several laboratories)
beta cell repl – inducers of MIN6 beta-cell proliferation, primary screen, ATP luminescence, uHTS; AID 2380, 2010; actives 0.29% (n = 330,000); MIN6 cells proliferation, ATPlite luminescence, 48 h; cells starved in 0.2% serum; 100% = growth in 10% serum; proliferation, % at 10 µM;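 active = compounds whose signal lies at least 3.5 SD above the mean of all wells on their plate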;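 note: 0% = DMSO-treated cells in low-serum medium and 100% = 10% serum control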
MPTP inh – mitochondrial permeability transition pore inhibitors, primary screen, biochemical, isolated mouse mitochondria, absorbance; actives 1.4% (n = 360,000); inhibition, % at 10 µM; Ca2+ swelling absorbance, 30 min;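 active = inhibition of 50% or more, scaled per plate between neutral and stimulator controls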;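 note: 0% = DMSO wells given calcium and 100% = 1 mM EGTA wells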
iPSC survival up – enhancers of single-cell hiPSC survival, primary screen, ATPlite luminescence; survival enhancement, % at 20 µM; 100% = ROCK inhibitor wells, 0% = DMSO; actives 0.044% (n = 360,000); in the data active = survival enhancement above about 18%;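 note: cells exposed to compounds for 16 hours before the ATP read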
Apaf1 inhib – inhibitors of human Apaf-1 apoptosome, primary screen, biochemical, DEVD-Rh110 fluorescence, uHTS. inhibition, % at 20 µM. Apoptotic protease-activating factor 1 (Homo sapiens), O14727. actives 0.71% (n = 330,000). reconstituted apoptosome caspase-3 activity; active = inhibition of at least 40% at 20 µM;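 note: plate controls were DMSO wells for no effect and DEVD-CHO caspase inhibitor wells for full effect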
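Material: reconstituted apoptosome with Apaf-1, cytochrome c, caspase-9, procaspase-3, dATP; medium: pH 7.5 Hepes buffer with CHAPS, BSA, DTT; also added: cytochrome c and DEVD-Rh110 substrate; timing: 30 min plus 50 min, RT; signal: Rh110 fluorescence intensity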
Granule exo inh – LAMP-1 surface exposure blockers, TALL-104 cells – cell-based, flow cytometry, MLPCN library, primary screen. TALL-104 LAMP-1 surface exposure; cells stimulated with thapsigargin and PMA. inhibition, % at 10 µM. actives 0.66% (n = 360,000). AID 651702, 2012;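 active = inhibition above about 55%, limit read from the data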
UBC13 polyUb – UBC13 polyubiquitin chain formation inhibitors, primary screen, biochemical, TR-FRET, uHTS; actives 0.47% (n = 330,000); AID 485273, 2010; inhibition, % at 20 µM; Ubiquitin-conjugating enzyme E2 N (Homo sapiens), P61088; in the data active = inhibition above about 45%, passing the limit was not always enough
Target sequence (P61088 whole entry, looked up): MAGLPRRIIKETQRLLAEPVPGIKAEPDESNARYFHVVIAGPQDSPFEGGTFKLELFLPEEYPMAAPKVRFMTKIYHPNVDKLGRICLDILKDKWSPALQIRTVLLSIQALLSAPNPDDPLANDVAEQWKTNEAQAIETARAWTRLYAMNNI
Rh123 counter – fluorescence retest of MPTP screen hits in isolated mitochondria, single concentration. shares compounds with MPTP inh. membrane potential, Rhodamine 123 fluorescence. inhibition, % at 10 µM. actives 78% (n = 5,000); in the data active = inhibition above about 22%;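 note: 0% = DMSO vehicle and 100% = positive control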
MPTP abs DR – mitochondrial permeability transition pore inhibitors, dose response, biochemical, absorbance, uHTS hits. shares compounds with MPTP inh. isolated mitochondria swelling. IC50, µM. actives 58% (n = 780). AID 651561, 2012; in the data active = IC50 below about 20 µM
MPTP counter DR – fluorescent counter-screen in isolated mitochondria, dose response, counter-screen for MPTP inhibitor project, biochemical, fluorescence, uHTS hits; shares compounds with MPTP inh; isolated mitochondria counterscreen, fluorescence read-out; IC50, µM; actives 49% (n = 780); AID 651564, 2012; in the data active = IC50 below about 80 µM
An asterisk follows results filed as active; i = inactive; . = not tested or not shown. A selection: hits, their analogues and other compounds. The true share with any hit is near 3%.

SMILES	beta cell repl	MPTP inh	iPSC survival up	Apaf1 inhib	Granule exo inh	UBC13 polyUb	Rh123 counter	others
CC(C)c1nc(C(N)=O)c2[nH]c(=O)n(-c3ccc(F)cc3)c2n1	2	0	-3	1	-7	0	.
Cc1ccc(C)c(OCC(O)CN2CCC(CN3C(=O)c4cccc5cccc(c45)C3=O)CC2)c1 (configuration not stated)	-6	100*	-3	17	22	44	92*
Clc1cccc(-c2ccc(CNCc3ccccn3)o2)c1	0	1	-1	7	-1	-2	.
COc1ccc(C2=NN(C(=O)c3ccco3)C(c3cccs3)C2)cc1OC (configuration not stated)	.	0	2	.	-2	.	.
CCc1cccc(C)c1NC(=O)CSc1nnc(-c2cc3cc(Br)ccc3o2)n1CC	-5	92*	0	39	4	-12	84*
Oc1c(C=C2N=c3ccccc3=N2)sc(=S)n1C1CCCC1	0	83*	-2	3	5	-23	50*
Cc1csc(NC(=O)c2cc3c(s2)-c2ccccc2OC3)n1	4	3	-1	-2	-2	28	.
O=C(Nc1ccc(F)cc1)Nc1cc(OCC(F)(F)F)cc(OCC(F)(F)F)c1	-7	97*	-2	-5	0	-2	70*
Cc1sc2ncnc(NCC(O)c3ccc([N+](=O)[O-])cc3)c2c1C (configuration not stated)	-4	92*	0	7	48	13	91*
Nc1ncnc2c1ncn2[C@@H]1O[C@H](CNCc2cccc(C#Cc3ccccc3)c2)[C@@H](O)[C@H]1O	.	6	1	11	-3	.	.
Cc1sc2ncnc(NCc3cccs3)c2c1C	-6	92*	-1	-1	-6	3	92*
Cc1cc(C(=O)Nn2c(C3CCCCC3)nc3ccccc3c2=O)ccc1[N+](=O)[O-]	-3	53*	-4	30	9	-15	77*
O=S(=O)(c1ccc(NC(=S)NCc2ccco2)cc1)N1CCCCC1	3	79*	0	-2	2	17	92*
O=C(CSCc1ccc(Cl)cc1)Nc1cc([N+](=O)[O-])ccc1O	-5	99*	6	11	2	-1	88*
CCOC(=O)c1c(/N=C/c2cccc(C)c2O)sc2c1CCN(C)C2	0	71*	1	-2	19	14	-16
CC(C)(CCC(=S)N1CCOCC1)c1ccccc1	.	0	-2	.	-23	.	.
O=C(/C=C/c1cccs1)c1ccc(NC(=O)c2cccc(Br)c2)cc1	-5	54*	-5	25	5	-8	62*
CC(=O)Nc1ccc(NC(=O)C(C)OC(=O)CSc2ccc(Br)cc2C)cc1 (configuration not stated)	0	0	0	12	0	3	.
C=CCSc1nnc(CCc2ccccc2)n1N	2	0	0	-8	2	-1	.
Cc1nnsc1-c1onc(C)c1C(=O)Nc1cc(Cl)cc(Cl)c1	-4	84*	-1	3	-4	4	79*
CCNC(=S)Nc1cccc([N+](=O)[O-])c1	-2	.	.	11	.	-4	.
CCOC(=O)Cn1c(=N)n(CCOc2ccc3ccccc3c2)c2ccccc21	-3	91*	-2	-2	21	28	0	MPTP abs DR=4*;MPTP counter DR=26*
O=C(NN1C(=O)c2cc(Br)ccc2NC1c1cc(Br)cc(Br)c1O)c1ccncc1 (configuration not stated)	-7	88*	3	1	-4	-5	52*
COc1ccc(-c2cc(C(=O)NCC3CCCCC3)[nH]n2)c(C)c1	.	0	4	.	5	.	.
CN(CCOc1ccc(Cl)cc1)C(=O)c1cccc(S(=O)(=O)N2CCN(c3ccc(F)cc3)CC2)c1	.	58*	0	.	19	.	90*
SMILES	beta cell repl	MPTP inh	iPSC survival up	Apaf1 inhib	Granule exo inh	UBC13 polyUb	Rh123 counter	others
CCOC(=O)c1c(C)[nH]c(C(=O)N/N=C/c2ccc(Br)cc2)c1C	-6	99*	2	7	-2	-17	76*
CC1CCN(C(=O)COC(=O)CCC(=O)c2ccc(Cl)cc2)CC1	0	-2	0	3	1	4	.
O=S(=O)(c1cccs1)N1CCN(c2ccccc2)CC1	0	0	2	0	10	6	.
CSC1=NSC2=NC(=O)/C(=C/c3coc4ccccc4c3=O)C(=N)N12	.	95*	1	.	13	.	80*
Fc1ccc(CCNC(=S)Nc2ccc(F)cc2)cc1	-4	50*	-1	11	-5	-8	93*
Cc1ccc(S(=O)(=O)NCc2ccncc2)c(C)c1C	-5	95*	-2	-5	0	8	91*
COc1ccc(/C=C(\NC(=O)c2ccc(OC)cc2)C(=O)N2CCCCC2)cc1	-1	2	-1	-9	-1	-7	.
O=C(NNC(=S)Nc1ccc(Cl)cc1)c1ccccc1OC(F)F	-2	73*	0	19	-2	-20	86*
CCc1ccc(OCC(=O)NNC(=S)NC(=O)C2CCCCC2)c(Br)c1	-7	5	0	21	-7	-20	.
O=C(OCC(=O)N1N=C(c2ccc(Cl)cc2)CC1c1ccco1)c1cncc(Br)c1 (configuration not stated)	-7	-2	5	11	3	-2	.
COC(=O)c1ccc(NC(=S)NC2CCCCC2C)cc1 (configuration not stated)	-4	98*	-2	1	12	19	94*
COc1ccccc1N(CC(=O)NC1CCCC1)S(=O)(=O)c1ccc(C)cc1	0	-2	1	-1	16	-9	.
O=[N+]([O-])c1ccc2c(c1)C(=NO)c1cc(Cl)c(Cl)cc1-2	.	61*	4	.	13	.	36*
CCOC(=O)c1ccc(NC(=O)CCCN2C(=O)NC3(CCCC3)C2=O)cc1	5	0	1	-5	3	4	.
O=[N+]([O-])c1ccc(Nc2ccccc2)c2nonc12	-1	6	1	12	0	i	.
